Source: ChEMBL document CHEMBL1137074, “Novel N-arylpyrazolo[3,2-c]-based ligands for the glucocorticoid receptor: receptor binding and in vivo activity” (J Med Chem, 2004)
pEC50, pIC50: −log10 of the molar value.

Legend:
Mus musculus = assay: Ability to induce mouse macrophage IL-6 assay in peritoneal exudate cells harvested by […] from C57BI/6 mice.; format: functional, cell-based
Outline: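 Thioglycolate-elicited peritoneal exudate cells from C57Bl/6 mice, harvested day 3 in PBS/heparin, washed and resuspended at 5.6×10^5 cells/mL in RPMI 1640 with 10% heat-inactivated FCS. Compound (typically 3 μM final) preincubated 1 h at 37 °C, 5% CO2, then LPS or TNF added, 24 h. Supernatant IL-6 read; duplicate wells, three experiments.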

Glucocorticoid receptor [1] = molecular target: T1, Glucocorticoid receptor (Homo sapiens, UniProt P04150); assay: Compound was tested for inhibitory activity towards human glucocorticoid receptor
T1 sequence (P04150 whole entry): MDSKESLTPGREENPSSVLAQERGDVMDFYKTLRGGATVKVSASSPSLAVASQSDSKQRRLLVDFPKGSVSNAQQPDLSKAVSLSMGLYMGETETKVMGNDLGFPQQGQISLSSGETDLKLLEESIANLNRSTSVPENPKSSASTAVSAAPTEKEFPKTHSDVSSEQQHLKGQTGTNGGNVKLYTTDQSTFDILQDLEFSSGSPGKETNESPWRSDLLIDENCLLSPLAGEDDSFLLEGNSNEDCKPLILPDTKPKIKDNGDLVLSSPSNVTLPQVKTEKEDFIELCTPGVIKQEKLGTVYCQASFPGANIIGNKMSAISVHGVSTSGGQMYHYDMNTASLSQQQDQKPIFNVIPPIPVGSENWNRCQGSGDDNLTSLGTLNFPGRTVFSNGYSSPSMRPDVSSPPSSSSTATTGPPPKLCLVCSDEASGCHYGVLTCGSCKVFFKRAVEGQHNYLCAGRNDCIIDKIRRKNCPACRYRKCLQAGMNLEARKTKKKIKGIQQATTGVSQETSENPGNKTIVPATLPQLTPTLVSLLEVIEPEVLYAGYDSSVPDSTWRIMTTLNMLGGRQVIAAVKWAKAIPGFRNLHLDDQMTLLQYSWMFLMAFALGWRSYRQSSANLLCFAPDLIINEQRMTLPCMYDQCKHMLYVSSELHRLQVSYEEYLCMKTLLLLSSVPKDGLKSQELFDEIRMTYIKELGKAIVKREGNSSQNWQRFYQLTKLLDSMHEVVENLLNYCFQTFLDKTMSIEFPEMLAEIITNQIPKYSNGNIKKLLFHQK

Glucocorticoid receptor [2] = molecular target: T1, Glucocorticoid receptor; assay: Ability to induce human IL-6 assay in A549 lung carcinoma cell line.; format: functional, cell-based
[3] = molecular target: Mineralocorticoid receptor (Rattus norvegicus) (UniProt P22199); assay: Binding affinity for rat mineralocorticoid receptor
Progesterone receptor = molecular target: T2, Progesterone receptor (Homo sapiens, UniProt P06401); assay: Binding affinity towards human progesterone receptor
T2 sequence (P06401 whole entry): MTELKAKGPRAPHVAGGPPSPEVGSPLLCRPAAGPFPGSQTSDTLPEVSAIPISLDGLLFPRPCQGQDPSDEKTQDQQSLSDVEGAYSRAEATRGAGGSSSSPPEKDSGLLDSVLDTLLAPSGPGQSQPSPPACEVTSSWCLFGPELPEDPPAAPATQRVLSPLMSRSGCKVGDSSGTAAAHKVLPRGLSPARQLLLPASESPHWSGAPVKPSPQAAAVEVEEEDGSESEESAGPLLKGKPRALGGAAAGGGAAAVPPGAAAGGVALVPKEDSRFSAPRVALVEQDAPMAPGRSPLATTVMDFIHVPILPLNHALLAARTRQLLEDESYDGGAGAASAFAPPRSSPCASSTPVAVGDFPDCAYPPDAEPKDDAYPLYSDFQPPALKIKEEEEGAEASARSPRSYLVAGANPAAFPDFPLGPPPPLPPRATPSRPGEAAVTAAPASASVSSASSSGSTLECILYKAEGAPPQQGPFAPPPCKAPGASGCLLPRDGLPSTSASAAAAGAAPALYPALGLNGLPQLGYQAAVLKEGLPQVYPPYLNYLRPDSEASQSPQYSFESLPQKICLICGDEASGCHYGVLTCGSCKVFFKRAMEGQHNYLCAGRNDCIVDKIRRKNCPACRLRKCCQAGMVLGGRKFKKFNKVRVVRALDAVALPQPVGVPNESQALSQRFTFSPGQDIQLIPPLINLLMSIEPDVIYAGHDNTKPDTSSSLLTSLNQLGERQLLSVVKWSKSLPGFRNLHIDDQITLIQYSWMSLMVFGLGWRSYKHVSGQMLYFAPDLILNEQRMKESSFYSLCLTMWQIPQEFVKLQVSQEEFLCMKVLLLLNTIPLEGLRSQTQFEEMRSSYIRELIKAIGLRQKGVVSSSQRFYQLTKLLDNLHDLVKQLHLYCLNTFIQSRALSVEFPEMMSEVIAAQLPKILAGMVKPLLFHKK
Outline: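 Receptor homogenates from frozen cell pellets in ice-cold KPO4 buffer (10 mM KPO4, 20 mM molybdate, 1 mM EDTA, 5 mM DTT, protease inhibitors), spun 35 000g 1 h at 4 °C. MR: recombinant baculovirus-expressed rat receptor, 2 nM [3H]aldosterone; PR: T-47D cell protein, 5 nM [3H]progesterone.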

Androgen receptor = molecular target: T3, Androgen receptor (Homo sapiens, UniProt P10275); assay: Binding affinity for human androgen receptor
T3 sequence (P10275 whole entry): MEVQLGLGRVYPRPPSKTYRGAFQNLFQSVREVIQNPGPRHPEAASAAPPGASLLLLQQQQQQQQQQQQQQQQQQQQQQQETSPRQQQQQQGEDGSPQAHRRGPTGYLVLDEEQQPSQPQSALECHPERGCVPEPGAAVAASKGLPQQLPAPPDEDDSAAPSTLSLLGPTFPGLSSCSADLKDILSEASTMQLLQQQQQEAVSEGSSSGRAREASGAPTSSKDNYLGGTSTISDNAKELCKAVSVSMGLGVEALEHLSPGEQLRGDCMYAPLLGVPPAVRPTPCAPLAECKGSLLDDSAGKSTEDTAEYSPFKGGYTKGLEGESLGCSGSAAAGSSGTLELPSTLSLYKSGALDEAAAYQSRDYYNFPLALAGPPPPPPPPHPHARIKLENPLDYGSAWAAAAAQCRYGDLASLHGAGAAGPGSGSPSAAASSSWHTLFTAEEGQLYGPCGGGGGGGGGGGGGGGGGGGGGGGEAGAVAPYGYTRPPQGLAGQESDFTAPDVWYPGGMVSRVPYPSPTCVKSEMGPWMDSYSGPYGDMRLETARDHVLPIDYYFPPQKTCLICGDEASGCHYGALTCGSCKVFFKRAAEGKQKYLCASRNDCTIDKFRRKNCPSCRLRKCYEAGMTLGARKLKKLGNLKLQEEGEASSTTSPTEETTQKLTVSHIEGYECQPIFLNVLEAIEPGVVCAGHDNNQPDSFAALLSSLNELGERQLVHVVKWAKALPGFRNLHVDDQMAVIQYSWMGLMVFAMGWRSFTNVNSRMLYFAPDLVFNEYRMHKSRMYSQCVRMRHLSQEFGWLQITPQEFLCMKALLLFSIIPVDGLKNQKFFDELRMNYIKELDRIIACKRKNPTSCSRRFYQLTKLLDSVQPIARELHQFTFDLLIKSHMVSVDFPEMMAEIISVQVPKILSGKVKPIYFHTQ

Glucocorticoid receptor [4] = molecular target: T1, Glucocorticoid receptor; assay: Binding affinity for human glucocorticoid receptor
Estrogen receptor = molecular target: T4, Estrogen receptor (Homo sapiens, UniProt P03372); assay: Binding affinity for human Estrogen receptor alpha
T4 sequence (P03372 whole entry): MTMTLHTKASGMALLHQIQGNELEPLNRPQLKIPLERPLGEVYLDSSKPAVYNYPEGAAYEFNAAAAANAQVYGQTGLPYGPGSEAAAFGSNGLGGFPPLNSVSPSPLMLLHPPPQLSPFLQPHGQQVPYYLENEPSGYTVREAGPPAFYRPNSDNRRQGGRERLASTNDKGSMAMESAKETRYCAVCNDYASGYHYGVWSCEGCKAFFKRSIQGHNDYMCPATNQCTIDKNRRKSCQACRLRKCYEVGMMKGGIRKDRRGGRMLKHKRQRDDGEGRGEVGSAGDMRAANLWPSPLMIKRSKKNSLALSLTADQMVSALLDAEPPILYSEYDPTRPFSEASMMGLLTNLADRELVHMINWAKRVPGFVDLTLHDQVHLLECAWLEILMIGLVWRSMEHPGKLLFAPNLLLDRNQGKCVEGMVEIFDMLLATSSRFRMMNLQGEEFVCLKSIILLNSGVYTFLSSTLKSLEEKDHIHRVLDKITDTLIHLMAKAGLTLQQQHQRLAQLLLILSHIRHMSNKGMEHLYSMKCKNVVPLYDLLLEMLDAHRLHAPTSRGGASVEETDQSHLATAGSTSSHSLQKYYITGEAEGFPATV

Glucocorticoid receptor [5] = molecular target: T1, Glucocorticoid receptor; assay: Glucocorticoid induced transactivation of human tyrosine amino transferase in HepG2 cells; format: functional, cell-based
Glucocorticoid receptor [6] = molecular target: T1, Glucocorticoid receptor; assay: Ability to induce human glutamine synthetase in skeletal muscle cells; format: cell-based

Sequence of Mineralocorticoid receptor (Rattus norvegicus) (P22199 whole entry, looked up): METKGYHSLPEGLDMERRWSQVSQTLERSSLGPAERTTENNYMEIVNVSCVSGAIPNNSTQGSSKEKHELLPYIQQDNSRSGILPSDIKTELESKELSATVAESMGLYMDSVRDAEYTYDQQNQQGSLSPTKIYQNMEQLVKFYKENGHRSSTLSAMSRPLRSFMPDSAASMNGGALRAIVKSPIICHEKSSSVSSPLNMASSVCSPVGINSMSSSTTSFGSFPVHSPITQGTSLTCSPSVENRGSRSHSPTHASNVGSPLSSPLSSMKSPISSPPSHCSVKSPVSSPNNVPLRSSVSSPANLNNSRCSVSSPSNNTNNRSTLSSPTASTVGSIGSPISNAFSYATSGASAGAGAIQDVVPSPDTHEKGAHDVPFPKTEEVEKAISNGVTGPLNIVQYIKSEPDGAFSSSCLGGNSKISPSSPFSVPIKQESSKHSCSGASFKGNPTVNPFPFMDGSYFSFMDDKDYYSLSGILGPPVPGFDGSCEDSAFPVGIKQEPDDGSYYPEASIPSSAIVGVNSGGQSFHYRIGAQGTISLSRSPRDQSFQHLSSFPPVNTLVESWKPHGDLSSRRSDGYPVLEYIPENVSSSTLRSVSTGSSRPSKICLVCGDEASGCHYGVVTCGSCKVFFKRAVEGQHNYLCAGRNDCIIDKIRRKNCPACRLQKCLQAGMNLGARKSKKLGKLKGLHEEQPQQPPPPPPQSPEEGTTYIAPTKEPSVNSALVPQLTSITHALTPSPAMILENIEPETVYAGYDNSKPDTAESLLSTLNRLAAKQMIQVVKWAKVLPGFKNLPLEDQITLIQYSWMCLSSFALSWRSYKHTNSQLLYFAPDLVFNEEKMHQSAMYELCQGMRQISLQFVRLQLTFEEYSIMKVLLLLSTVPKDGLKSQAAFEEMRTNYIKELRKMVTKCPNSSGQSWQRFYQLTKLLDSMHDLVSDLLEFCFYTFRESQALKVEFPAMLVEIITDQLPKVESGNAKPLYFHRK

SMILES	pEC50 (Mus musculus)	pIC50 (Glucocorticoid receptor [1])	pEC50 (Glucocorticoid receptor [2])	pIC50 [3]	pIC50 (Progesterone receptor)	pIC50 (Androgen receptor)	pIC50 (Glucocorticoid receptor [4])	pIC50 (Estrogen receptor)	pEC50 (Glucocorticoid receptor [5])	pEC50 (Glucocorticoid receptor [6])
Cc1cc([C@H](O)[C@H]2CCCC3=Cc4c(cnn4-c4ccc(F)cc4)C[C@@]32C)ccc1F	7.27	8.17	7.99	–	–	–	–	–	–	–
C[C@]12Cc3cnn(-c4ccc(F)cc4)c3C=C1CCC[C@@H]2[C@@H](O)c1ccccc1	6.96	8.08	8.54	< 5.30	6.18	< 5.30	8.08	< 6.00	–	–
C[C@]12Cc3cnn(-c4ccc(F)cc4)c3C=C1CCC[C@@H]2[C@@H](O)c1ccc(F)cc1	–	–	–	< 5.30	< 6.00	< 5.30	–	< 5.30	–	–
C[C@]12Cc3cnn(-c4ccc(F)cc4)c3C=C1CCC[C@@H]2[C@@H](O)Cc1ccccc1	7.61	8.38	7.86	–	–	–	–	–	–	–
C=CCC[C@H](O)[C@H]1CCCC2=Cc3c(cnn3-c3ccc(F)cc3)C[C@@]21C	8.24	8.96	8.36	< 5.30	< 6.00	< 5.30	8.38	< 6.00	6.59	–
C[C@]12Cc3cnn(-c4ccc(F)cc4)c3C=C1CCC[C@@H]2[C@@H](O)c1cccc(O)c1	6.75	7.60	7.27	–	–	–	–	–	–	–
C[C@]12Cc3cnn(-c4ccc(F)cc4)c3C=C1CCC[C@@H]2[C@@H](O)c1ccccc1F	7.24	8.14	8.57	–	–	–	–	–	–	–
CC(C)(C)[C@H](O)[C@H]1CCCC2=Cc3c(cnn3-c3ccc(F)cc3)C[C@@]21C	–	7.11	–	–	–	–	–	–	–	–
C[C@]12C=CC(=O)C=C1CCC1[C@@H]2[C@@H](O)C[C@@]2(C)[C@H]1CC[C@]2(O)C(=O)CO (single isomer, unassigned) [PREDNISOLONE]	8.24	–	–	–	–	–	–	–	–	–
C[C@H](O)[C@H]1CCCC2=Cc3c(cnn3-c3ccc(F)cc3)C[C@@]21C	–	8.06	7.84	–	–	–	–	–	–	–
COc1ccc(C[C@H](O)[C@H]2CCCC3=Cc4c(cnn4-c4ccc(F)cc4)C[C@@]32C)cc1	7.18	8.20	–	–	–	–	–	–	–	–
C[C@]12Cc3cnn(-c4ccc(F)cc4)c3C=C1CCC[C@@H]2[C@@H](O)Cc1ccc(F)cc1	8.43	8.55	8.49	–	–	–	–	–	6.00	7.27
COc1cc([C@H](O)[C@H]2CCCC3=Cc4c(cnn4-c4ccc(F)cc4)C[C@@]32C)ccc1F	7.69	8.10	7.50	–	–	–	–	–	–	–
Cc1ccc(C[C@H](O)[C@H]2CCCC3=Cc4c(cnn4-c4ccc(F)cc4)C[C@@]32C)cc1	7.38	8.47	7.94	–	–	–	–	–	–	–
C=CC[C@H](O)[C@H]1CCCC2=Cc3c(cnn3-c3ccc(F)cc3)C[C@@]21C	7.44	8.41	8.03	–	–	–	–	–	6.18	7.18
CC(C)(O)[C@H]1CCCC2=Cc3c(cnn3-c3ccc(F)cc3)C[C@@]21C	7.82	8.72	8.52	–	–	–	–	–	7.08	6.74
C[C@]12Cc3cnn(-c4ccc(F)cc4)c3C=C1CCC[C@@H]2[C@](C)(O)c1ccsc1	8.28	9.10	9.00	–	–	–	–	–	7.45	7.85
C[C@]12Cc3cnn(-c4ccc(F)cc4)c3C=C1CCC[C@@H]2[C@@H](O)c1ccc(Cl)cc1	7.22	8.05	8.72	–	–	–	–	–	–	–
C[C@]12Cc3cnn(-c4ccc(F)cc4)c3C=C1CCC[C@@H]2[C@@H](O)CCC1CC1	7.58	8.82	8.07	–	–	–	–	–	6.48	7.18
C[C@]12Cc3cnn(-c4ccc(F)cc4)c3C=C1CCC[C@@H]2[C@@H](O)c1ccc(O)cc1	7.11	8.02	7.71	–	–	–	–	–	–	–
C[C@]12Cc3cnn(-c4ccc(F)cc4)c3C=C1CCC[C@@H]2[C@H](O)c1ccc(F)cc1	–	–	–	< 5.30	< 6.00	< 5.30	–	< 6.00	–	–
CC(C)(C)c1ccc(C[C@H](O)[C@H]2CCCC3=Cc4c(cnn4-c4ccc(F)cc4)C[C@@]32C)cc1	7.06	7.78	7.62	–	–	–	–	–	–	–
